{
  "source": "ChEMBL document CHEMBL4007505",
  "about": "(J Med Chem, 2017)",
  "key": {"[1]": {"biological_target": "T1, Alpha-1A adrenergic receptor (Homo sapiens, UniProt P35348)", "T1 sequence (P35348 whole entry)": "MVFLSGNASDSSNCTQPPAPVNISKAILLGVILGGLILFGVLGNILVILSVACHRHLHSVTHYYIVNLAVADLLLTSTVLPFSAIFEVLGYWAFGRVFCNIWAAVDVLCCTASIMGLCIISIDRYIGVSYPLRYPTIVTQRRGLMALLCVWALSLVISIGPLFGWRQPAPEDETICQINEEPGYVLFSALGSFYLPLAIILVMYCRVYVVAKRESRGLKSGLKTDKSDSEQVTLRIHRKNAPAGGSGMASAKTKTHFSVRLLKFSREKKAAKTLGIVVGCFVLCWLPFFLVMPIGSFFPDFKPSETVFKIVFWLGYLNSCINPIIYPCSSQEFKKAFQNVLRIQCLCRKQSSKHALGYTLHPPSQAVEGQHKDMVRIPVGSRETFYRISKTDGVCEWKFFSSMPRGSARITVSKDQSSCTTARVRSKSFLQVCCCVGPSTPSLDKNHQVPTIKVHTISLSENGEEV", "experiment": "Displacement of [3H]Prazosin from human adrenergic alpha1A receptor"}, "[2]": {"biological_target": "T2, Sodium-dependent noradrenaline transporter (Homo sapiens, UniProt P23975)", "T2 sequence (P23975 whole entry)": "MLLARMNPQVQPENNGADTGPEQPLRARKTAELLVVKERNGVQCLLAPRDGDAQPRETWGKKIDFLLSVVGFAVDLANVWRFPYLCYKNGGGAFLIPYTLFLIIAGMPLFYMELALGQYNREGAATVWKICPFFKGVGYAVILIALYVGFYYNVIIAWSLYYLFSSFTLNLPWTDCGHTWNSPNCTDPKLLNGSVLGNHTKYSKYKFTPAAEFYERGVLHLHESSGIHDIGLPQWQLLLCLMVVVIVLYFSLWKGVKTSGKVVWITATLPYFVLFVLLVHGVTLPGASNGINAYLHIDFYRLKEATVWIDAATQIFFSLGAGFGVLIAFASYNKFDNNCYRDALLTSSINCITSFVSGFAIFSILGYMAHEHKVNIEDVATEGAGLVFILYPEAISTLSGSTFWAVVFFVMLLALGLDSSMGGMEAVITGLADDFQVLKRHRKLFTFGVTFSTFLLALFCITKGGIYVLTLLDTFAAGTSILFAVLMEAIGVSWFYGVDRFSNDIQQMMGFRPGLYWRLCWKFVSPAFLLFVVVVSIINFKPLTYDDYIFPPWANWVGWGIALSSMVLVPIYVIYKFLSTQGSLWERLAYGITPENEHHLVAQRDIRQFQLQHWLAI", "experiment": "Enhancing of [125I]RTI-55 binding to recombinant human NET expressed in HEK293 cell membranes preincubated for 10 mins followed by radioligand addition measured after 90 mins by micro beta scintillation counting analysis", "set-up": "concentration or dose not given beside the values"}, "[3]": {"biological_target": "Alpha-2B adrenergic receptor (Homo sapiens, UniProt P18089)", "sequence (P18089 whole entry)": "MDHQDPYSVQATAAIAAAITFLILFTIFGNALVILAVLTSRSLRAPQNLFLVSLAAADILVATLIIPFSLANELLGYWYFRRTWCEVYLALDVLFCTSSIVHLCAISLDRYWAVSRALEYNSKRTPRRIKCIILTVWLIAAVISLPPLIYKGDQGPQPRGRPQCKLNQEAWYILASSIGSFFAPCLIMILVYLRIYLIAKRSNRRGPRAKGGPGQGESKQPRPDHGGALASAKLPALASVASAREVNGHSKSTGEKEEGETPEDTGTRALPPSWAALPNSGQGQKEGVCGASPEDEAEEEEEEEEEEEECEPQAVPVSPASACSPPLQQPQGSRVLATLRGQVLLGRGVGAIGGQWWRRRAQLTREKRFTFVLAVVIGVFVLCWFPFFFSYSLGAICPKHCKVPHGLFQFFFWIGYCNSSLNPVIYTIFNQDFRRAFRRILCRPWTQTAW", "experiment": "Displacement of [3H]Rauwolscine from human adrenergic alpha2B receptor"}, "[4]": {"biological_target": "T3, Sodium-dependent dopamine transporter (Homo sapiens, UniProt Q01959)", "T3 sequence (Q01959 whole entry)": "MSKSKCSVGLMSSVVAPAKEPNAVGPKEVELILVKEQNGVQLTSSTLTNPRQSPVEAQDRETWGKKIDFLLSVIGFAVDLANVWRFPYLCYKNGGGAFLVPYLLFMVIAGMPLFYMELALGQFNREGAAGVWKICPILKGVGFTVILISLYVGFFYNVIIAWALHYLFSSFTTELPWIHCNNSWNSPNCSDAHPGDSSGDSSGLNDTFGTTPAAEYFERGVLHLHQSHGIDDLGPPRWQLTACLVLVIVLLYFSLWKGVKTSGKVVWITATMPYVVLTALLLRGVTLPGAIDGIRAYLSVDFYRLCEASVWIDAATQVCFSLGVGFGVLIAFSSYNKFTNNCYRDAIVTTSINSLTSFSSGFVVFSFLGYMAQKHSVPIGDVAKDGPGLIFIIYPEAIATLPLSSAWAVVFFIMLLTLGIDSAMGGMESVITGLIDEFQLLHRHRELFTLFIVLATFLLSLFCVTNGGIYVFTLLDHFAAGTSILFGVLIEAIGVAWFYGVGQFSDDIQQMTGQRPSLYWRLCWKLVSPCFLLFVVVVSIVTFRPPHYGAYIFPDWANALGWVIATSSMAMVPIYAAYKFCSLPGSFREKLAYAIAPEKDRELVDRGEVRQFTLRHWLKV", "experiment": "Enhancing of [125I]RTI-55 binding to recombinant human DAT expressed in HEK293 cell membranes preincubated for 10 mins followed by radioligand addition measured after 90 mins by micro beta scintillation counting analysis", "set-up": "concentration or dose not given beside the values", "in_short": "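Membranes of HEK-293 cells stably expressing hDAT, hNET or hSERT. […] Compound preincubated 10 min at room temperature, then [125I]23 (40-80 pM final) or [3H]26 (1-3 nM for DAT and NET, 10-13 nM for SERT) added. Incubated 90 min at room temperature in the dark, then filtered. EC50 or Ki; mean ± SEM.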"}, "[5]": {"biological_target": "T3, Sodium-dependent dopamine transporter", "experiment": "Inhibition of [3H]WIN35,428 binding to recombinant human DAT expressed in HEK293 cell membranes at 10 uM pre-incubated for 10 mins before radioligand addition and measured 90 mins after radioligand addition by micro beta scintillation counting analysis relative to control"}, "[6]": {"biological_target": "T4, Alpha-1B adrenergic receptor (Homo sapiens, UniProt P35368)", "T4 sequence (P35368 whole entry)": "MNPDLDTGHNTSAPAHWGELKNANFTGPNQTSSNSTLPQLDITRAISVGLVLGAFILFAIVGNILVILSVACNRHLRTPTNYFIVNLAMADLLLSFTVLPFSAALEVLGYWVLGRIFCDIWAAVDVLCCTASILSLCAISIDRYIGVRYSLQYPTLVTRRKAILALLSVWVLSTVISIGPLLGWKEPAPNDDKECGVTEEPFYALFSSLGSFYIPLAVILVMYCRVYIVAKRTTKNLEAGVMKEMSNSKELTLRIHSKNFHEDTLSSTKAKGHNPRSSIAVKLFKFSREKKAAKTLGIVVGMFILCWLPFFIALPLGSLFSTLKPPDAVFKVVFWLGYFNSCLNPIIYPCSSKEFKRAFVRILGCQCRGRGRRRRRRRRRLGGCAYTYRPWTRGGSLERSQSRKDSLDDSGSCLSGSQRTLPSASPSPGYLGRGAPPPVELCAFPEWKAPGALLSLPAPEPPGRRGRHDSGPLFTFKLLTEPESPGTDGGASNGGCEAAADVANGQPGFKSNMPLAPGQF", "experiment": "Displacement of [3H]Prazosin from human adrenergic alpha1B receptor"}, "[7]": {"biological_target": "T3, Sodium-dependent dopamine transporter", "experiment": "Enhancing of [3H]WIN35,428 binding to recombinant human DAT expressed in HEK293 cell membranes at 10 uM pre-incubated for 10 mins before radioligand addition and measured 90 mins after radioligand addition by micro beta scintillation counting analysis relative to control"}, "[8]": {"biological_target": "Sodium-dependent serotonin transporter (Homo sapiens, UniProt P31645)", "sequence (P31645 whole entry)": "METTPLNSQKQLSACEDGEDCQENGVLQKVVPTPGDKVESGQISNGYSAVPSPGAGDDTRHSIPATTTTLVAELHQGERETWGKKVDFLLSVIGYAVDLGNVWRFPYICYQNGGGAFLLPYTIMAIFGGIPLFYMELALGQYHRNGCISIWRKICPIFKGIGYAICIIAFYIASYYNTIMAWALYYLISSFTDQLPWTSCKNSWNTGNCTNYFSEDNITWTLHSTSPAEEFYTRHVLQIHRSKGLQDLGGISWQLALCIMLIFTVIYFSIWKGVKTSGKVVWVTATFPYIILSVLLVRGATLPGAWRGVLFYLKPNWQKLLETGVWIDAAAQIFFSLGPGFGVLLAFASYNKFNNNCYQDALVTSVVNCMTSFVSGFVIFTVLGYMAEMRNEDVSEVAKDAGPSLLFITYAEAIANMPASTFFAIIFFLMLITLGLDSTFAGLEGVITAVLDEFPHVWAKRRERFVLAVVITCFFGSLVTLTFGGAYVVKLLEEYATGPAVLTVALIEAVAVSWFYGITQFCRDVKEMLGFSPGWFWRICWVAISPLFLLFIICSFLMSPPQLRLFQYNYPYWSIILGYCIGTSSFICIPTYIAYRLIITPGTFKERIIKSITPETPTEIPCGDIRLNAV", "experiment": "Enhancing of [3H]mazindol binding to recombinant human SERT expressed in HEK293 cell membranes preincubated for 10 mins followed by radioligand addition measured after 90 mins by micro beta scintillation counting analysis"}, "[9]": {"biological_target": "T2, Sodium-dependent noradrenaline transporter", "experiment": "Inhibition of recombinant human NET expressed in HEK293 […] assessed as reduction in [3H]-norepinephrine uptake incubated for 22 mins by micro beta scintillation counting analysis"}},
  "note": "Active and inactive are the calls of the source. The calls are words filed in the database; no cut-off is given here.",
  "data": [
    {"smiles": "CNc1nc(C#Cc2ccc(Cl)s2)nc2c1ncn2[C@@H]1O[C@H](C(=O)OC)[C@@H](O)[C@H]1O", "values": [
      {"measurement": "Ki", "setting": "[1]", "value": "> 10000", "unit": "nM"},
      {"measurement": "Activity", "setting": "[2]", "value": 227, "unit": "%"},
      {"measurement": "EC50", "setting": "[2]; read-out: EC50", "value": 1520, "unit": "nM"},
      {"measurement": "Ki", "setting": "[3]", "value": "5000 to 10000", "unit": "nM"},
      {"measurement": "Activity", "setting": "[4]", "value": 312, "unit": "%"},
      {"measurement": "EC50", "setting": "[4]; read-out: EC50", "value": 127, "unit": "nM"},
      {"measurement": "inhibition", "setting": "[5]", "value": "inactive"},
      {"measurement": "Ki", "setting": "[6]", "value": "> 10000", "unit": "nM"},
      {"measurement": "Activity", "setting": "[7]", "value": 220, "unit": "%"},
      {"measurement": "EC50", "setting": "[8]", "value": "> 10000", "unit": "nM"},
      {"measurement": "IC50", "setting": "[9]", "value": 2690, "unit": "nM"}
    ]}
  ]
}
